The text below walks through data of ChEMBL document CHEMBL3414429, “3,4-diaminobenzoic acid derivatives as inhibitors of the oxytocinase subfamily of M1 aminopeptidases with immune-regulating properties” (J Med Chem, 2015).

The source made the active and inactive calls. The calls are words filed in the database; no cut-off is given here. Where only a bound is given, the exact number is not on record here.

The IC50 is the concentration that inhibits the measured activity by half.

The target in test [1] is T1, Endoplasmic reticulum aminopeptidase 1 (Homo sapiens, UniProt Q9NZ08). As to the kind of experiment: Inhibition of human recombinant ERAP1 expressed in baculovirus infected […] using L-leucine-7-amido-4-methyl coumarin as substrate up to 100 uM after 5 to 10 mins by fluorescence assay. An outline of the steps: (§1)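 Recombinant human enzymes made in baculovirus-infected Hi5 cells, kept in 10 mM HEPES pH 7, 100 mM NaCl, 10% glycerol. ERAP1 30 nM, ERAP2 6 nM or IRAP 6 nM with 50 μM substrate (L-AMC for ERAP1 and IRAP, R-AMC for ERAP2) and varied inhibitor. Fluorescence rise followed at ex 380/em 460; IC50 from fit of activity against inhibitor concentration.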

The target of test [2] is T2, Endoplasmic reticulum aminopeptidase 2 (Homo sapiens, UniProt Q6P179). The test is described as follows: Inhibition of human recombinant ERAP2 expressed in baculovirus infected cabbage looper ovary Hi5 cells using L-arginyl-7-amido-4-methyl coumarin as substrate after 5 to 10 mins by fluorescence assay. The arrangement: species or system Female gonad, BTI-TN-5B1-4.
For test [3], the target named is T1, Endoplasmic reticulum aminopeptidase 1. The test is described as follows: Inhibition of human recombinant ERAP1 expressed in baculovirus infected Sf9 cells using L-leucine-7-amido-4-methyl coumarin as substrate after 5 to 10 mins by fluorescence assay.
Test [4] concerns the target T2, Endoplasmic reticulum aminopeptidase 2. The test is described as follows: Inhibition of human recombinant ERAP2 expressed in baculovirus infected cabbage looper ovary Hi5 cells using L-arginyl-7-amido-4-methyl coumarin as substrate up to 100 uM after 5 to 10 mins by fluorescence assay. The following applies: BTI-TN-5B1-4. An outline of the steps: as §1
The target in test [5] is Leucyl-cystinyl aminopeptidase (Homo sapiens, UniProt Q9UIQ6). The test is described as follows: Inhibition of human recombinant IRAP expressed in baculovirus infected cabbage looper ovary Hi5 cells using L-leucine-7-amido-4-methyl coumarin as substrate up to 100 uM after 5 to 10 mins by fluorescence assay. The following applies: BTI-TN-5B1-4. An outline of the steps:
as §1

T1 sequence (Q9NZ08 whole entry): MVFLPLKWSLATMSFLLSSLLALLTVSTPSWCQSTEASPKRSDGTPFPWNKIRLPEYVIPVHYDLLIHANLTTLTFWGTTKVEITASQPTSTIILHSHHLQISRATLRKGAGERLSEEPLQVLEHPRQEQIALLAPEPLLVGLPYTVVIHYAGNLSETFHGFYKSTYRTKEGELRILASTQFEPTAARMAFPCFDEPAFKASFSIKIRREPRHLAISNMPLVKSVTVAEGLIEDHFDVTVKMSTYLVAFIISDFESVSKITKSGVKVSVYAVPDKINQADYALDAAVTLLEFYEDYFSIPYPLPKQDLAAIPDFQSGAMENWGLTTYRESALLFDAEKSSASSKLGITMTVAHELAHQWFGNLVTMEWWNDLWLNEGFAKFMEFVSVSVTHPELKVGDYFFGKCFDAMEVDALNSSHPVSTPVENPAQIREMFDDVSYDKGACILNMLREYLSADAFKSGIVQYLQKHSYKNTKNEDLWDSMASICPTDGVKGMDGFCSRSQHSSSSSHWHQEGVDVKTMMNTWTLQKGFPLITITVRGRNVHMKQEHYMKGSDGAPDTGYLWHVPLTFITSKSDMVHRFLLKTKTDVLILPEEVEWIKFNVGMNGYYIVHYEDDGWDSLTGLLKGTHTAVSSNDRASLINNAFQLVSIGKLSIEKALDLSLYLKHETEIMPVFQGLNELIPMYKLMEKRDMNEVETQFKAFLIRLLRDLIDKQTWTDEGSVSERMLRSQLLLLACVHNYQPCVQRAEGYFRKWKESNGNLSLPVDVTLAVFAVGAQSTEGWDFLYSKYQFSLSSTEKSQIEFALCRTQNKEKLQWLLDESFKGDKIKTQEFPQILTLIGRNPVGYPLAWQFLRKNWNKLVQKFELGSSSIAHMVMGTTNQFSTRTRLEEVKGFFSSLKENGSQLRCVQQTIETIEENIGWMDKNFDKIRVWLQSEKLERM
Leucyl-cystinyl aminopeptidase, sequence (Q9UIQ6 whole entry): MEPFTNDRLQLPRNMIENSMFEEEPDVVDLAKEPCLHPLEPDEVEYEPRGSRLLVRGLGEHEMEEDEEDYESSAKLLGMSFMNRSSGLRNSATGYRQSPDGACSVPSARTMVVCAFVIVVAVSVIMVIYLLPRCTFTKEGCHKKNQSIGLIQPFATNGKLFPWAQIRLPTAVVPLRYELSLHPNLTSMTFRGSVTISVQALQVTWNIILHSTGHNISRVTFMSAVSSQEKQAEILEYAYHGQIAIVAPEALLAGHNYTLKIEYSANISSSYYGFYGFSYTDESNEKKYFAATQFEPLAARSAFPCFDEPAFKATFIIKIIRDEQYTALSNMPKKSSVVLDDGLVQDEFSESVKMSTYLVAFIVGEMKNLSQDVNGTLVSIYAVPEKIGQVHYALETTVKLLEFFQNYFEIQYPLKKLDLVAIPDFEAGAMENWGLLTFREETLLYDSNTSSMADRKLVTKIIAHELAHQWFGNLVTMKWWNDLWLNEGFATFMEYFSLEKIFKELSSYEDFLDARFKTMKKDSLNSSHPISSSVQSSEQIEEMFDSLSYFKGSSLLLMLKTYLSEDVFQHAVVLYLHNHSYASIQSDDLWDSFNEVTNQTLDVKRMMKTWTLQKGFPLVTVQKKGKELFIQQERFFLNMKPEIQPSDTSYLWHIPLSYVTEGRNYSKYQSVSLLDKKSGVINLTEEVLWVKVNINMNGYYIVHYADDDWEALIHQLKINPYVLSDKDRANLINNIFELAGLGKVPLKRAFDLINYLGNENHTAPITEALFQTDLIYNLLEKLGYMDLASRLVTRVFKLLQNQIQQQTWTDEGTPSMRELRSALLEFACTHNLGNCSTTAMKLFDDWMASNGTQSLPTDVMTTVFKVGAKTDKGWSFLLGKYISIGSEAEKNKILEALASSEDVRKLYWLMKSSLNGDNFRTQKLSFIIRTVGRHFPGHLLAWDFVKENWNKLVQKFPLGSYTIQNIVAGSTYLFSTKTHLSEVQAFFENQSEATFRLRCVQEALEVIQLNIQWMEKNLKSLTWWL
T2 sequence (Q6P179 whole entry): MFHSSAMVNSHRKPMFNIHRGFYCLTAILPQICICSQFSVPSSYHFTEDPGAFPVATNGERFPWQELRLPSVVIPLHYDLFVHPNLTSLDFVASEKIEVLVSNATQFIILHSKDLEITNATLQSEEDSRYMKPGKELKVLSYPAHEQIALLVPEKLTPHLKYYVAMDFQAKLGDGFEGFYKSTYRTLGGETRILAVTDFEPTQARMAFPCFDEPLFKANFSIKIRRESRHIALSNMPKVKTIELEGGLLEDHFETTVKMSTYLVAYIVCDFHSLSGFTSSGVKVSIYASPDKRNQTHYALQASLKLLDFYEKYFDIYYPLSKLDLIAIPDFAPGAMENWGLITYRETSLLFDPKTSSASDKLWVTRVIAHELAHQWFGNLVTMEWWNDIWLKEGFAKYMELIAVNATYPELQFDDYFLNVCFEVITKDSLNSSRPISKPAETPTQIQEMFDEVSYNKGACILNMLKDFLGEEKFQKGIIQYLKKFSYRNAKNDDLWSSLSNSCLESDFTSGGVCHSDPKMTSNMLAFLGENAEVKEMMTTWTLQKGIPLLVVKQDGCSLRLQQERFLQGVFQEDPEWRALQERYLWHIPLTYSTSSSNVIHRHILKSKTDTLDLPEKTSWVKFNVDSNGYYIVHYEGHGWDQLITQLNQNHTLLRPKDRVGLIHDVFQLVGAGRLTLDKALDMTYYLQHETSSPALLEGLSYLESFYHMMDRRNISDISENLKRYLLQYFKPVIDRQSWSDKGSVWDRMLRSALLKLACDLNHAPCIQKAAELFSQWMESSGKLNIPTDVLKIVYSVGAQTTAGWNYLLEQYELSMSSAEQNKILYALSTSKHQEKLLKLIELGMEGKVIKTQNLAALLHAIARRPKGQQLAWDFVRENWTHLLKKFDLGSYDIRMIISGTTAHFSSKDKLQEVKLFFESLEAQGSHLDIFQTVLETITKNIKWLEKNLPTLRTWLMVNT

As for `Nc1ccc(C(=O)N[C@@H](Cc2c[nH]c3ccccc23)C(=O)OCc2ccccc2)cc1N`, the inhibition entry in test [1] is “inactive”. Further, in test [2], the IC50 is more than 100 µM.
Consider `COC(=O)[C@H](CCCCN)NC(=O)c1ccc(N)c(NC(=O)[C@@H](N)CCc2ccc(O)cc2)c1`, for which the IC50 in test [3] was more than 100 µM.
Turning to `CCCC[C@H](N)C(=O)Nc1cc(C(=O)N[C@@H](Cc2ccc(O)cc2)C(=O)OC)ccc1N`, the IC50 in test [3] is more than 100 µM.
With `COC(=O)c1ccc(N)c(NC(=O)[C@@H](N)CCc2ccc(OCc3ccccc3)cc2)c1`, the inhibition entry in test [1] and in test [4] was “inactive” throughout.
As for `COC(=O)c1ccc(N)c(NC(=O)[C@@H](N)CCCNC(=N)N)c1`, the inhibition result in test [1] is “inactive”.
With `COC(=O)[C@H](Cc1ccc(O)cc1)NC(=O)c1ccc(NC(=O)[C@@H](N)Cc2ccc(OCc3ccccc3)cc2)c(N)c1`, the inhibition result in test [1] is “inactive”.
For `COC(=O)c1ccc(NC(=O)[C@@H](N)Cc2ccc(O)cc2)c(N)c1`, the inhibition entry in test [1] was “inactive”.
`COC(=O)c1ccc(N)c(NC(=O)[C@@H](N)CC(C)C)c1`: the inhibition entry in test [1], in test [4] and in test [5] was “inactive” throughout.
Consider `Nc1ccc(C(=O)O)cc1NC(=O)[C@@H](N)Cc1ccc(O)cc1`, for which, in test [3], the IC50 is more than 100 µM.
Turning to `CCCC[C@H](N)C(=O)Nc1ccc(C(=O)N[C@H](C(=O)OCc2ccccc2)C(C)C)cc1N`, in test [3], the IC50 was more than 100 µM.
On to `CC(C)[C@H](NC(=O)c1ccc(N)c(NC(=O)[C@@H](N)CCCNC(=N)N)c1)C(=O)O`, for which the inhibition entry in test [1] was “inactive”.
With `COC(=O)[C@H](CCCCN)NC(=O)c1ccc(N)c(NC(=O)[C@@H](N)CCCNC(=N)N)c1`, in test [5], the inhibition entry was “inactive”.
For `CCCC[C@H](N)C(=O)Nc1ccc(C(=O)OC)cc1N`, the inhibition entry in test [1] is “inactive”.
Turning to `COC(=O)[C@@H](NC(=O)c1ccc(N)c(NC(=O)[C@@H](N)Cc2ccc(O)cc2)c1)[C@@H](C)O`, the 50% inhibitory concentration (IC50) in test [3] is more than 100 µM.
As for `CCCC[C@H](N)C(=O)Nc1cc(C(=O)OC)ccc1N`, the IC50 in test [3] was more than 100 µM.
`COC(=O)[C@H](CCCCN)NC(=O)c1ccc(N)c(N)c1`: the IC50 in test [3] is more than 100 µM. Besides, the inhibition result in test [4] is “inactive”.
As for `COC(=O)[C@H](CCCCN)NC(=O)c1ccc(NC(=O)[C@@H](N)Cc2ccc(O)cc2)c(N)c1`, the half-maximal inhibitory concentration (IC50) in test [3] and in test [2] was more than 100 µM in each case.
For the compound `COC(=O)[C@H](CCCNC(=N)N)NC(=O)c1ccc(N)c(N)c1`, the inhibition entry in test [4] was “inactive”.
Regarding `Nc1ccc(C(=O)N[C@@H](Cc2c[nH]c3ccccc23)C(=O)O)cc1NC(=O)[C@@H](N)Cc1ccc(O)cc1`, in test [2], the IC50 was found to be 40 µM.
For the compound `NCCCC[C@H](NC(=O)c1ccc(N)c(NC(=O)[C@@H](N)Cc2ccc(O)cc2)c1)C(=O)O`, in test [1], the inhibition entry was “inactive”.
On to `Nc1cc(C(=O)N[C@@H](Cc2c[nH]c3ccccc23)C(=O)OCc2ccccc2)ccc1NC(=O)[C@@H](N)CCc1ccc(OCc2ccccc2)cc1`, for which, in test [1], the inhibition entry was “inactive”.
For the compound `COC(=O)[C@H](CCCCN)NC(=O)c1ccc(NC(=O)[C@@H](N)CCc2ccccc2)c(N)c1`, the inhibition entry in test [1] and in test [4] was “inactive” each time.
On to `COC(=O)c1ccc(NC(=O)[C@@H](N)CCCNC(=N)N)c(N)c1`, for which the inhibition result in test [1] is “inactive”.
Turning to `Nc1ccc(C(=O)N[C@@H](Cc2c[nH]c3ccccc23)C(=O)O)cc1NC(=O)[C@@H](N)CCc1ccc(O)cc1`, the IC50 in test [2] was more than 100 µM.
Consider `COC(=O)c1ccc(N)c(NC(=O)[C@@H](N)Cc2ccc(OCc3ccccc3)cc2)c1`, for which the inhibition result in test [1] and in test [4] was “inactive” throughout.
For the compound `COC(=O)[C@H](CCCCN)NC(=O)c1ccc(NC(=O)[C@@H](N)CCCNC(=N)N)c(N)c1`, the inhibition entry in test [1] is “inactive”.
`CC(C)[C@H](NC(=O)c1ccc(NC(=O)[C@@H](N)CCc2ccccc2)c(N)c1)C(=O)O`: in test [1], the inhibition result is “inactive”. The IC50 in test [2] was more than 100 µM.
For `COC(=O)[C@H](Cc1ccc(O)cc1)NC(=O)c1ccc(N)c(NC(=O)[C@@H](N)Cc2ccc(O)cc2)c1`, the IC50 in test [3] was 110 µM.
`CC(C)[C@H](NC(=O)c1ccc(N)c(NC(=O)[C@@H](N)Cc2ccc(O)cc2)c1)C(=O)OCc1ccccc1`: the inhibition entry in test [1] is “inactive”.
For `CCCC[C@H](N)C(=O)Nc1ccc(C(=O)N[C@@H](CCCCN)C(=O)OC)cc1N`, the inhibition entry in test [1] is “inactive”.
Turning to `CC(C)[C@H](NC(=O)c1ccc(N)c(NC(=O)[C@@H](N)Cc2ccc(O)cc2)c1)C(=O)O`, the inhibition entry in test [1] was “inactive”. Moreover, the IC50 in test [2] is more than 100 µM.
Consider `COC(=O)c1ccc(NC(=O)[C@@H](N)CCc2ccccc2)c(N)c1`, for which the IC50 in test [3] was more than 100 µM.
In the case of `COC(=O)c1ccc(NC(=O)[C@@H](N)Cc2ccc(OCc3ccccc3)cc2)c(N)c1`, the inhibition entry in test [1] and in test [4] was “inactive” each time.
Regarding `COC(=O)c1ccc(N)c(NC(=O)[C@@H](N)CCc2ccc(O)cc2)c1`, in test [3], the IC50 is more than 100 µM. The inhibition entry in test [4] was “inactive”.
With `CC(C)C[C@H](N)C(=O)Nc1cc(C(=O)O)ccc1N`, the inhibition entry in test [1], in test [4] and in test [5] was “inactive” each time.
Turning to `COC(=O)c1ccc(N)c(NC(=O)[C@@H](N)Cc2ccc(O)cc2)c1`, the inhibition entry in test [1] is “inactive”. In addition, the half-inhibitory concentration (IC50) in test [2] is more than 100 µM.
Turning to `NCCCC[C@H](NC(=O)c1ccc(N)c(NC(=O)[C@@H](N)Cc2ccccc2)c1)C(=O)O`, the inhibition result in test [1] is “inactive”.
On to `N=C(N)NCCC[C@H](N)C(=O)Nc1cc(C(=O)O)ccc1N`, for which the inhibition result in test [1] was “inactive”. Also, the half-inhibitory concentration (IC50) in test [2] is more than 100 µM.
As to `CC(C)[C@H](NC(=O)c1ccc(NC(=O)[C@@H](N)CCc2ccccc2)c(N)c1)C(=O)OCc1ccccc1`, the inhibition entry in test [1] was “inactive”. Further, in test [2], the 50% inhibitory concentration (IC50) is more than 100 µM.
With `COC(=O)c1ccc(NC(=O)[C@@H](N)CC(C)C)c(N)c1`, the inhibition entry in test [1] and in test [5] was “inactive” in each case. In addition, the IC50 in test [2] is more than 100 µM.
Regarding `COC(=O)[C@H](CCCN)NC(=O)c1ccc(N)c(NC(=O)[C@@H](N)CCc2ccccc2)c1`, the inhibition entry in test [1], in test [4] and in test [5] was “inactive” in each case.
As for `Nc1ccc(C(=O)N[C@@H](Cc2c[nH]c3ccccc23)C(=O)OCc2ccccc2)cc1NC(=O)[C@@H](N)CCc1ccc(OCc2ccccc2)cc1`, the IC50 in test [3] and in test [2] was more than 100 µM throughout.
For `Nc1ccc(C(=O)O)cc1NC(=O)[C@@H](N)Cc1ccc(OCc2ccccc2)cc1`, the inhibition result in test [1] and in test [4] was “inactive” in each case.
As to `COC(=O)[C@H](Cc1ccc(O)cc1)NC(=O)c1ccc(N)c(N)c1`, the inhibition result in test [1] and in test [4] was “inactive” in each case.
Take `COC(=O)[C@H](CCCCN)NC(=O)c1ccc(N)c(NC(=O)[C@@H](N)CCc2ccc(OCc3ccccc3)cc2)c1`: in test [3], the IC50 was more than 100 µM.
For `Nc1ccc(C(=O)N[C@@H](Cc2c[nH]c3ccccc23)C(=O)O)cc1N`, the IC50 in test [3] was more than 100 µM.
In the case of `COC(=O)[C@H](CCCCN)NC(=O)c1ccc(N)c(NC(=O)[C@@H](N)COCc2ccccc2)c1`, the inhibition entry in test [1], in test [4] and in test [5] was “inactive” each time.
`COC(=O)[C@H](CCCCN)NC(=O)c1ccc(N)c(NC(=O)[C@@H](N)CC(C)C)c1`: the inhibition entry in test [1] and in test [5] was “inactive” in each case.
